Measured values from ChEMBL document CHEMBL1124929, “Indolo[2,1-a]isoquinolines. Syntheses, steroid hormone receptor binding affinities, and cytostatic activity” (1990).

Legend:
[1] = biological target: T1, Androgen Receptor (Bos taurus) (UniProt Q5EM59); experiment: Relative binding affinity(RBA) for 50% displacement of [3H]mibolerone from Androgen receptor compared to testorone
T1 sequence (whole entry): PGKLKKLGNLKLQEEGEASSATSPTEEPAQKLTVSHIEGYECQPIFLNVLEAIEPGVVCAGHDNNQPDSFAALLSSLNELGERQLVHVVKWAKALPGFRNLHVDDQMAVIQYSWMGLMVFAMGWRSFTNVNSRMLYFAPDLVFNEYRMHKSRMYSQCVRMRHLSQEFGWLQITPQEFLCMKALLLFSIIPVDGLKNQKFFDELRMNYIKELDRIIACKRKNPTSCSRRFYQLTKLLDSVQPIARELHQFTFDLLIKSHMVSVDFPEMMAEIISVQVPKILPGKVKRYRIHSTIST
Summary of the method: (§1)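 Receptor source was calf uterine cytosol (105000g supernatant, 3 mg/mL protein in assay). Buffers were Tris/EDTA pH 7.4, with NaN₃ for ER, molybdate/glycerol for AR, and sucrose for PR. Tracers were 1 nM [³H]estradiol, [³H]mibolerone or [³H]Org 2058. Incubation was at 0–4 °C for 16 h (ER) or 2 h (AR, PR), with 4–6 competitor concentrations. Nonspecific binding used 2 µM of the unlabeled hormone. Separation was by dextran-coated charcoal. RBA is the ratio of IC50 values for hormone and compound ×100, mean of two triplicate experiments.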

[2] = biological target: Estrogen receptor (Bos taurus) (UniProt Q9XSB5+P49884); experiment: Relative binding affinity(RBA) for 50% displacement of [3H]-estradiol from Estrogen receptor compared to 17-beta-estradiol; format: protein assay; summary of the method: as §1
Bos taurus = organism: Bos taurus; experiment: Relative binding affinity(RBA) as ratio of progesterone and compound required to displace [3H]-org 2058 binding to Progesterone receptor by 50%; summary of the method: as §1
MCF7 [3] = experiment: Effect on [3H]thymidine incorporation into MCF-7 human breast cancer cells at 1x10E-5 M; format: functional
Summary of the method: (§2)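 Cells were seeded at ~2 × 10⁴ per well, treated from the next day in 0.1% DMSO, with DMSO controls. MCF-7 cells were held in charcoal-stripped NCS for 2 weeks, treated for 5 days and re-dosed on day 4. MDA-MB 231 cells were grown in McCoy 5a/10% NCS and treated for 2 days. At the end, 1 µCi [³H]thymidine per well was added for 2 h. Result is % T/C, mean of three experiments × six dishes.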

MCF7 [4] = experiment: Effect on hormone-dependent MCF-7 human breast cancer cell proliferation at 1x10E-5 M; format: functional
Summary of the method: (§3)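 Cells were plated at about 2 × 10⁴ per well in six-well dishes. MCF-7 cells were grown in modified improved MEM with 5% NCS, switched to charcoal-treated NCS two weeks before the test, and exposed for 5 days with a re-dose on day 4. MDA-MB 231 cells were grown in McCoy 5a with 10% NCS and exposed for 2 days. Compounds were given 1 day after plating in 0.1% DMSO, with DMSO-matched controls. Read-out was cell number as % T/C, mean of three experiments with six dishes.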

[5] = biological target: T2, Estrogen receptor (Mus musculus) (UniProt O08537+P19785); experiment: Inhibition of 0.4 ug estrone-stimulated uterine growth in mice at 250 ug subcutaneous dose; format: functional
T2 sequence (O08537 whole entry, looked up): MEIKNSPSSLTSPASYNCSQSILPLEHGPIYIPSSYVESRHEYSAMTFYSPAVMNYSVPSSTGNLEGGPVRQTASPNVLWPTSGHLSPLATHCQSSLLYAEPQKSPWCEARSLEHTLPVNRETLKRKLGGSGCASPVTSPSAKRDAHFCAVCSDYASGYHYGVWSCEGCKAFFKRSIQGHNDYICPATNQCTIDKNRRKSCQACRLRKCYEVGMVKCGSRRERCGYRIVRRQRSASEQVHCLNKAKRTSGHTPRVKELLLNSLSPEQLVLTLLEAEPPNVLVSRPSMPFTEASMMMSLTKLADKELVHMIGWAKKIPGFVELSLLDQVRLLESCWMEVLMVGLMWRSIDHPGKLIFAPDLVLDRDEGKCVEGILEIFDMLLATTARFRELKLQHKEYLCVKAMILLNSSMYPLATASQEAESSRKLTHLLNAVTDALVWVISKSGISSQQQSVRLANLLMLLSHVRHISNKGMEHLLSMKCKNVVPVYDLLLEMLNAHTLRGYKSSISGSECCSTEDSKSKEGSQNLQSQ
T2 sequence (P19785 whole entry, looked up): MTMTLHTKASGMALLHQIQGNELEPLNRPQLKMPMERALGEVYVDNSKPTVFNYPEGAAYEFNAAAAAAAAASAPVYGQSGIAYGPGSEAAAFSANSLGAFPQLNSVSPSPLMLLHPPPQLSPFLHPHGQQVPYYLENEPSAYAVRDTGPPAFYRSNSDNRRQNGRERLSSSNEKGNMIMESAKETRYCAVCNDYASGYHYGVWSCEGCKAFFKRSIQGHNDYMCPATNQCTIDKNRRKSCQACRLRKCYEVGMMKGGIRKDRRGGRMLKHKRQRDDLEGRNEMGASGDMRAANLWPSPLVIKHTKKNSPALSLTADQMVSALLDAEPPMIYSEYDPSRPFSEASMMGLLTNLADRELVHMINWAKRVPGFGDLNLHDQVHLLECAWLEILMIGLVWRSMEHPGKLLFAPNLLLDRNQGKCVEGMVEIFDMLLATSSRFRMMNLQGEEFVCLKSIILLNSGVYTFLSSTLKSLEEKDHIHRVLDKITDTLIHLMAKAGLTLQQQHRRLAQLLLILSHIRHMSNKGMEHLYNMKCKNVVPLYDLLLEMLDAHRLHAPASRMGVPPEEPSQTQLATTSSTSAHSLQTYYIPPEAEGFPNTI
Summary of the method: (§4)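 Immature 20-day-old female NMRI mice received sc injections on three consecutive days. Each injection held 0.4 µg estrone plus the compound in PEG/saline 1:1. […] Significance was tested by Mann-Whitney U test.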

[6] = biological target: T2, Estrogen receptor (Mus musculus); experiment: Inhibition of 0.4 ug estrone-stimulated uterine growth in mice at 50.0 ug subcutaneous dose; format: functional; summary of the method: as §4
MCF7 [7] = experiment: Effect on [3H]thymidine incorporation into MCF-7 human breast cancer cells at 5x10E-6M; format: functional; summary of the method: as §2
[8] = biological target: T2, Estrogen receptor (Mus musculus); experiment: Inhibition of 0.4 ug estrone-stimulated uterine growth in mice at 10.0 ug subcutaneous dose; format: functional; summary of the method: as §4
[9] = biological target: T2, Estrogen receptor (Mus musculus); experiment: (§5) Estrogenic activity in uterotrophic assay in immature mice at 2 ug subcutaneous dose; format: functional
Summary of the method: (§6)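 Immature female NMRI mice, 20 days old, in groups of 6-10, were dosed sc once daily for three consecutive days. Compounds were given in PEG/0.9% saline 1:1; vehicle controls were included. Animals were killed 24 h after the last dose. Uteri were fixed in Bouin solution and the effect was taken as uterine dry weight (mg)/body weight (g) ×100, given as mean ± SD.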

MDA-MB-231 [10] = experiment: Cytostatic effect on hormone-independent MDA-MB 231 human breast cancer cell proliferation at5x10E-6M; format: functional; summary of the method: as §3
MCF7 [11] = experiment: Effect on hormone-dependent MCF-7 human breast cancer cell proliferation at 5x10E-6M; format: functional; summary of the method: as §3
[12] = biological target: T2, Estrogen receptor (Mus musculus); experiment: (§7) Estrogenic activity in uterotrophic assay in immature mice at 10.0 ug subcutaneous dose; format: functional; summary of the method: as §6
[13] = biological target: T2, Estrogen receptor (Mus musculus); experiment: (§8) Estrogenic activity in uterotrophic assay in immature mice at 50.0 ug subcutaneous dose; format: functional; summary of the method: as §6
MDA-MB-231 [14] = experiment: Effect on [3H]thymidine incorporation into MDA-MB 231 human breast cancer cells at 1x10E-5 M; format: functional; summary of the method: as §2
MDA-MB-231 [15] = experiment: Cytostatic effect on hormone-independent MDA-MB 231 human breast cancer cell proliferation at 1x10E-5 M; format: functional; summary of the method: as §3
[16] = biological target: T2, Estrogen receptor (Mus musculus); experiment: (§9) Estrogenic activity in uterotrophic assay in immature mice at 250 ug subcutaneous dose; format: functional; summary of the method: as §6
[17] = biological target: T2, Estrogen receptor (Mus musculus); experiment: as §7; format: functional; summary of the method: as §6; remark: listed apart in the source
[18] = biological target: T2, Estrogen receptor (Mus musculus); experiment: as §9; format: functional; summary of the method: as §6; remark: listed apart in the source
MDA-MB-231 [19] = experiment: Effect on [3H]thymidine incorporation into MDA-MB 231 human breast cancer cells at 5x10E-6M; format: functional; summary of the method: as §2
[20] = biological target: T2, Estrogen receptor (Mus musculus); experiment: as §8; format: functional; summary of the method: as §6; remark: listed apart in the source
[21] = biological target: T2, Estrogen receptor (Mus musculus); experiment: as §5; format: functional; summary of the method: as §6; remark: listed apart in the source
[22] = biological target: T3, Androgen receptor (Mus musculus) (UniProt P19091); experiment: Inhibition of testosterone-stimulated seminal vesicle growth in castrated mice supplemented with 0.3 mg of TP at 1000.0 ug; format: functional
T3 sequence (whole entry): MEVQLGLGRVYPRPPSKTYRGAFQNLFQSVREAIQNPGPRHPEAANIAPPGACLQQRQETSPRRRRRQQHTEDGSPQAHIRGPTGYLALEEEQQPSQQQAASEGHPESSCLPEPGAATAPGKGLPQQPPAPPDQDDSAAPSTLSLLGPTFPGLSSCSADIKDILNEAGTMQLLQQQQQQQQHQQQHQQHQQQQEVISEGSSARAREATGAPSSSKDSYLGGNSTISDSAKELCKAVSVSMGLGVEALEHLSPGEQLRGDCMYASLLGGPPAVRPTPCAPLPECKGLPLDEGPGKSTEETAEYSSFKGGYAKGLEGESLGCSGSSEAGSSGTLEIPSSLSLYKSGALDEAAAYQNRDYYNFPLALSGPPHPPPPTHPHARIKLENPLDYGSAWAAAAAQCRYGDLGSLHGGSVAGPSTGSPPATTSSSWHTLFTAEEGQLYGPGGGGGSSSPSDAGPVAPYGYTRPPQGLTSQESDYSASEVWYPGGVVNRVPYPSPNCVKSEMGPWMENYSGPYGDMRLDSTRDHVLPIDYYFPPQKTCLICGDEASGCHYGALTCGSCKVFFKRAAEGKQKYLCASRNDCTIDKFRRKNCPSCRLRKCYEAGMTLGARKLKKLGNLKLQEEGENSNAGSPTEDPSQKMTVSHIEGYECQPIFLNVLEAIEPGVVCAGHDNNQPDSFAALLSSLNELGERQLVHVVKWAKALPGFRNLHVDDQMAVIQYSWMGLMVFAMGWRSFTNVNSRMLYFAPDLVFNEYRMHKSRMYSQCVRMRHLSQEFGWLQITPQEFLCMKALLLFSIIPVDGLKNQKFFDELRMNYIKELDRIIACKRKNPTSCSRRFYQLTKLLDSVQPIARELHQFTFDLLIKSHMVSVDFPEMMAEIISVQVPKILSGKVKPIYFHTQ
Summary of the method: (§10)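 Adult male mice, 23–25 g, six per group, were used intact or castrated via the scrotal route under ether 5 days before the test. Castrates received 0.3 mg testosterone propionate daily. Compounds were injected daily in olive oil for nine days. Seminal vesicles were taken 24 h later, fixed in Bouin solution, dried overnight at 100 °C and weighed. Result is organ mg/body g ×100; % inhibition = [1 − treated/control] × 100.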

[23] = biological target: T3, Androgen receptor (Mus musculus); experiment: Inhibition of seminal vesicle weight in intact mice at 100 ug
[24] = biological target: T3, Androgen receptor (Mus musculus); experiment: Relative effect on seminal vesicle weight in adult and castrated mice at 100 ug dose; format: functional, tissue-based; summary of the method: as §10
MDA-MB-231 [25] = experiment: Effect on [3H]-thymidine incorporation into MDA-MB 231 human breast cancer cells at 1x10E-6M; format: functional; summary of the method: as §2
[26] = biological target: T2, Estrogen receptor (Mus musculus); experiment: Inhibition of 0.4 ug estrone-stimulated uterine growth in mice at 2 ug subcutaneous dose; format: functional; summary of the method: as §4
MDA-MB-231 [27] = experiment: Cytostatic effect on hormone-independent MDA-MB 231 human breast cancer cell proliferation at 1x10E-6M; format: functional; summary of the method: as §3
MCF7 [28] = experiment: Effect on hormone-dependent MCF-7 human breast cancer cell proliferation at 1x10E-6M; format: functional; summary of the method: as §3
MCF7 [29] = experiment: Effect on [3H]thymidine incorporation into MCF-7 human breast cancer cells at 1x10E-6M; format: functional; summary of the method: as §2
[30] = biological target: T3, Androgen receptor (Mus musculus); experiment: Relative effect on seminal vesicle weight in adult and castrated mice supplemented with 0.3 mg TP at 1000 ug dose; format: functional, tissue-based; summary of the method: as §10
[31] = biological target: T3, Androgen receptor (Mus musculus); experiment: Relative effect on seminal vesicle weight in adult and castrated mice at 1000 ug dose; format: functional, tissue-based; summary of the method: as §10

SMILES	RBA [1]	RBA [2]	RBA (Bos taurus)	T/C (MCF7 [3])	T/C (MCF7 [4])	inhibition [5]	inhibition [6]	T/C (MCF7 [7])	inhibition [8]	Effect [9]	T/C (MDA-MB-231 [10])	T/C (MCF7 [11])	Effect [12]	Effect [13]	T/C (MDA-MB-231 [14])	T/C (MDA-MB-231 [15])	Effect [16]	Effect [17]	Effect [18]	T/C (MDA-MB-231 [19])	further results
CC(=O)Oc1ccc2cc3n(c2c1)CCc1cc(OC(C)=O)c(OC(C)=O)cc1-3	< 0.01	0.05	–	–	–	–	–	–	–	–	–	–	–	–	–	–	–	–	–	–	–
CC(=O)Oc1cc2c(cc1OC(C)=O)-c1cc3cc(OC(C)=O)c(OC(C)=O)cc3n1CC2	< 0.01	< 0.01	–	–	–	–	–	–	–	–	–	–	–	–	–	–	–	–	–	–	–
CCC1Cn2c(cc3cc(OC(C)=O)ccc32)-c2ccc(OC(C)=O)cc21 (stereo not given)	< 0.01	2.5	< 0.01	7%	31%	22.4%	23.3%	95%	18.7%	16.8	88%	97%	44.1	42.5	25%	45%	46.1	21.5	42.7	90%	Effect [20]: 24.1; Effect [21]: 50.9
CCC1Cc2cc(OC(C)=O)ccc2-c2cc3ccc(OC(C)=O)cc3n21 (stereo not given)	2.5	4	0.05	2%	6%	6.8%	31%	24%	17.4%	11.5	11%	39%	44.5	18.5	8%	11%	40.5	15.7	48.2	11%	inhibition [22]: 12%; inhibition [23]: 21%; Relative seminal vesicle weight [24]: 156; T/C (MDA-MB-231 [25]): 93%; inhibition [26]: 2.8%; T/C (MDA-MB-231 [27]): 98%; T/C (MCF7 [28]): 67%; T/C (MCF7 [29]): 42%; Relative seminal vesicle weight [30]: 200; Effect [20]: 18.5; Effect [21]: 49.6; Relative seminal vesicle weight [31]: 121
CC(=O)Oc1ccc2c(c1)CCn1c-2cc2cc(OC(C)=O)c(OC(C)=O)cc21	< 0.01	0.01	–	–	–	–	–	–	–	–	–	–	–	–	–	–	–	–	–	–	–
